TRPC4 inh – inhibitors of mouse TRPC4 channel; B-score at 10 µM; HEK293 TRPC4beta/mu-opioid, DAMGO-evoked Fluo4 calcium flux; stronger effect = lower value; actives 0.39% (n = 300,000); Q9QUQ5;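 active = B-score over 3 SD under the library average, no early fluorescence shift, positive overall ratio signal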
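Assay system: HEK293 cells with stable TRPC4beta plus mu-opioid receptor expression; Probe or stimulus: DAMGO in two steps, submaximal then maximal; Dosing: single-point compound dosing; Measured by: Fluo4 calcium-dye fluorescence, kinetic read; Read-out basis: B score from integrated Fluo4 fluorescence ratio.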
TRPC6 inh – inhibitors of mouse TRPC6 channel. Q61143. HEK293-TRPC6, membrane potential dye, ACh-evoked depolarization; stronger effect = lower value. B-score at 10 µM. actives 1.1% (n = 310,000). AID 2553;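 active = B-score under library mean minus 3 SD, initial fluorescence not abnormally high, positive integrated signal ratio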;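 also: B-score derived from integrated fluorescence ratio over the kinetic read; more negative B-score means stronger inhibition of depolarization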
Target sequence (Q61143 whole entry, looked up): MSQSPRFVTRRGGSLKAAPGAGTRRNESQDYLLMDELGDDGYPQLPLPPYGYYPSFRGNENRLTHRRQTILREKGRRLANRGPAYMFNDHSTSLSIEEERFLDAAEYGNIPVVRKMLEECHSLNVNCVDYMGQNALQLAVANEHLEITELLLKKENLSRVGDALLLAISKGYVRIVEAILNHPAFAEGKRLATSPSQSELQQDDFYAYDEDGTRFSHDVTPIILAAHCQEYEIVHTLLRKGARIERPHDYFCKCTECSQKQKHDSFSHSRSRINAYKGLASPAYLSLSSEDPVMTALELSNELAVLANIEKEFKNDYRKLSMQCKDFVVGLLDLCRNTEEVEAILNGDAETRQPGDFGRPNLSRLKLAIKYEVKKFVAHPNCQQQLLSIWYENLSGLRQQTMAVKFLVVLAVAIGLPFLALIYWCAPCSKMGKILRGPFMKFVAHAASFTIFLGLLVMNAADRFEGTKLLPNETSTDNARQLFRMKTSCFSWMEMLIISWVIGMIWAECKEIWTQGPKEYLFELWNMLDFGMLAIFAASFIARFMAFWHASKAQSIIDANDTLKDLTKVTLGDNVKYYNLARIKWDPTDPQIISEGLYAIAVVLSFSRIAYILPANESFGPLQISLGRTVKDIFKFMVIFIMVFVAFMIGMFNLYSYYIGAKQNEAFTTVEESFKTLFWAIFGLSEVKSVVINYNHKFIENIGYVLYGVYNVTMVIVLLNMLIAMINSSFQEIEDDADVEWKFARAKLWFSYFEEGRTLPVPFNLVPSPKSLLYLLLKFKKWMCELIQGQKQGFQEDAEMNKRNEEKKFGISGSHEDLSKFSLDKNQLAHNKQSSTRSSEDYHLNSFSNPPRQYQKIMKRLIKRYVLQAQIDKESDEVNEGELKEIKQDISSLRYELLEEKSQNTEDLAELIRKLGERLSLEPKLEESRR
TRPC4 act – activators of mouse TRPC4 channel | Q9QUQ5 | HEK293 TRPC4beta/mu-opioid, Fluo4 calcium fluorescence; stronger effect = higher value | B-score at 10 µM | actives 0.49% (n = 310,000) | AID 2237;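 active = B-score above 5 SD of library B-scores, and initial fluorescence ratio not above library mean plus 5 SD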;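 also: positive B-score marks a calcium rise read as TRPC4 activation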
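Material: HEK293 stable line with TRPC4beta plus mu-opioid receptor; technique: Fluo4 calcium-sensitive dye fluorescence, kinetic, 1 Hz baseline; timing: Fluo4 dye loading 45 min at room temperature, 110 s recording; controls: assay buffer as low control, maximal DAMGO as high control; read-out: integrated baseline-normalised fluorescence ratio, converted to per-well B score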
TRPC6 act – activators of mouse TRPC6 channel; actives 0.13% (n = 310,000); AID 2550; HEK293-TRPC6 membrane potential dye fluorescence; stronger effect = higher value; B-score at 10 µM;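 active = B-score of the integrated fluorescence ratio above library mean plus 3 SD, and starting fluorescence ratio within library mean plus 5 SD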;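 also: higher score means more depolarization so channel activation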
TRPC4 PAM – TRPC4 (mouse) allosteric potentiation; Q9QUQ5; HEK293 TRPC4beta/mu-opioid, DAMGO EC20, Fluo-4 Ca2+ flux; stronger effect = higher value; B-score at 10 µM; actives 0.42% (n = 310,000); AID 2227;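 active = B-score of calcium response area above 5 SD of library B-scores, with initial fluorescence ratio within 5 SD of library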
TRPC4 spec 2 – second check of whether TRPC6 inhibitors also affect mouse TRPC4. actives 42% (n = 920). shares compounds with TRPC6 inh. HEK293 TRPC4/MOR, membrane potential dye fluorescence; channel activated by saturating DAMGO dose. inhibition, % at 10 µM. AID 2776;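 active = compounds whose fluorescence signal differed from control wells by over 3 SD, either direction, in both duplicate plates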
TRPC4 spec – tests whether TRPC6 inhibitors also affect mouse TRPC4 | shares compounds with TRPC6 inh | HEK293 TRPC4/mu-opioid, membrane potential fluorescence | activity change, negative = inhibition, % at 10 µM | actives 61% (n = 920) | AID 2777;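 active = rise or fall in signal beyond 3 SD of buffer-only wells in both replicate plates, either sign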;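 also: integrated kinetic ratio of fluorescence range over baseline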
HEK293 MPD ctr 2-1 – parental HEK293 nonspecific activity of TRPC6 inhibitors, second screen. signal change vs control, % at 10 µM. parental HEK293 membrane potential dye fluorescence; maximal acetylcholine challenge after compound addition. AID 2779. actives 31% (n = 920). shares compounds with TRPC6 inh;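 active = membrane potential signal moving either way by over 3 SD of the maximum-effect control, in both duplicate plates, meaning non-specific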
HEK293 MPD ctr-1 – checks TRPC6 inhibitor effects in parental HEK293 cells; actives 60% (n = 920); membrane potential signal change, % at 10 µM; shares compounds with TRPC6 inh; parental HEK293 membrane potential dye fluorescence;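 active = membrane potential signal shifting up or down by more than 3 SD of buffer-only wells, on both duplicate plates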
HEK293 MPD ctr-2 – parental HEK293 nonspecific activity of TRPC6 modulators; membrane potential signal change, % at 10 µM; AID 488924; shares compounds with TRPC6 inh; membrane potential dye fluorescence; actives 51% (n = 2,400);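 active = membrane potential signal moves up or down beyond 5 SD from buffer-only wells, on both duplicate plates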
HEK293 MPD ctr 2-2 – parental HEK293 nonspecific activity of TRPC6 modulators, second screen. shares compounds with TRPC6 inh. actives 14% (n = 2,400). membrane potential dye fluorescence; after compound, maximal acetylcholine stimulation. inhibition, % at 10 µM;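 active = membrane potential signal drops by more than 5 SD from the mean control signal, in both duplicate plates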
TRPC4/MOR mod – tests whether TRPC6 modulators also affect mouse TRPC4; shares compounds with TRPC6 inh; HEK293 TRPC4/mu-opioid, membrane potential fluorescence; percent change from control (negative = decrease, positive = increase), % at 10 µM; actives 69% (n = 2,400); AID 488927;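 active = membrane potential signal moved up or down beyond 5 SD of buffer control wells, in both duplicate plates, actives on both sides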
TRPC4 ctr inh 2 – mouse TRPC4 off-target activity of TRPC6 modulators, second screen; HEK293 TRPC4/mu-opioid, membrane potential dye fluorescence; stimulated with maximal-effect DAMGO; shares compounds with TRPC6 inh; actives 55% (n = 2,400); inhibition, % at 10 µM;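 active = drop in membrane potential signal beyond 5 SD of the control wells in both duplicate plates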;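 also: TRPC4 counter screen for TRPC6 hits run under conditions tuned for TRPC6 not TRPC4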
TRPC6 inh conf – mouse TRPC6 inhibitor confirmation; shares compounds with TRPC6 inh; HEK293-TRPC6, membrane potential dye, ACh-evoked depolarization; inhibition, % at 10 µM; actives 43% (n = 3,300); AID 488960;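 active = fluorescence ratio falls more than 5 SD below the full-stimulation control mean, in both duplicate runs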;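 also: integrated fluorescence ratio of peak minus minimum over baseline after agonist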
TRPC6 act conf – confirmation of mouse TRPC6 activators; activation, % at 10 µM; AID 488961; actives 11% (n = 2,800); HEK293-TRPC6 membrane potential dye fluorescence, FDSS; shares compounds with TRPC6 inh;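 active = ratio signal rise beyond 5 SD above unstimulated control wells' mean, seen in both duplicate runs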
Large screens that a line does not name were inactive (follow-up assays come after a bar, where shown). Rows were chosen to be rich in hits. Some 2.3% of all compounds tested hit in one or more screens of this group.

CCOC(=O)c1cnc2c(Cl)cccc2c1NCCCN1CCOCC1	TRPC6 inh -6.34 | HEK293 MPD ctr-2 -187.0% | HEK293 MPD ctr 2-2 inactive | TRPC4/MOR mod -30.5% | TRPC4 ctr inh 2 38.0% | TRPC6 inh conf 44.0% | TRPC6 act conf inactive
CCN(CC)CCOC(c1ccccc1)c1ccc(C)cc1 (stereo unspecified)	none
Cn1cc(/C=C(\NC(=O)c2ccccc2)C(=O)N2CCOCC2)c2ccccc21	none
O=C(NCc1ccco1)C1CCCN1C(=O)Nc1ccccc1[N+](=O)[O-] (stereo unspecified)	none
COc1ccc(CCNC(=O)c2cc3c(=O)n4cccc(C)c4nc3n(CCCN3CCOCC3)c2=N)cc1	none
COc1ccc(C2c3ccc4ccccc4c3Oc3ncn(CCN(C)C)c(=N)c32)cc1 (stereo unspecified)	TRPC6 inh -5.4 | HEK293 MPD ctr-2 115% | HEK293 MPD ctr 2-2 inactive | TRPC4/MOR mod 10% | TRPC4 ctr inh 2 69% | TRPC6 inh conf inactive
COC(=O)N1C(=O)[C@](c2ccsc2)(C(C)C)N1C(=O)OC	none
COc1ccc(C2NC(=O)NC(O)(C(F)(F)F)C2C(=O)c2ccc(C)cc2)cc1 (stereo unspecified)	TRPC6 inh -9.59 | TRPC4 spec 2 inactive | TRPC4 spec inactive | HEK293 MPD ctr 2-1 13.5% | HEK293 MPD ctr-1 inactive | TRPC6 inh conf 65.0% | TRPC6 act conf inactive
COc1ccc(-c2csc(N(CCCN(C)C)C(=O)c3ccc(C(C)(C)C)cc3)n2)cc1	none
CN(C)CCCN(C(=O)c1cc(Cl)sc1Cl)c1nc2cc3c(cc2s1)OCO3	TRPC6 inh -5.1 | HEK293 MPD ctr-2 inactive | HEK293 MPD ctr 2-2 55% | TRPC4/MOR mod inactive | TRPC4 ctr inh 2 91% | TRPC6 inh conf 61% | TRPC6 act conf inactive
COc1cc(NC(=O)CSCC(=O)Nc2cccc(C(F)(F)F)c2)c(Cl)cc1Cl	TRPC6 inh -7.31 | TRPC4 spec 2 inactive | TRPC4 spec inactive | HEK293 MPD ctr 2-1 inactive | HEK293 MPD ctr-1 inactive | TRPC6 inh conf inactive | TRPC6 act conf inactive
Cc1ccc2cc(C=O)c(N3CCOCC3)nc2c1C	none
O=C(N/N=C/c1cccnc1)c1ccc([N+](=O)[O-])cc1	TRPC6 inh -5.3 | HEK293 MPD ctr-2 -196% | HEK293 MPD ctr 2-2 inactive | TRPC4/MOR mod -36% | TRPC4 ctr inh 2 30% | TRPC6 inh conf inactive | TRPC6 act conf inactive
Cc1cccn2c(=O)c3cc(C(=O)NC4CCCC4)c(=N)n(CC4CCCO4)c3nc12 (stereo unspecified)	TRPC6 inh -5.8 | HEK293 MPD ctr-2 inactive | HEK293 MPD ctr 2-2 inactive | TRPC4/MOR mod inactive | TRPC4 ctr inh 2 32% | TRPC6 inh conf inactive | TRPC6 act conf inactive
CCOc1ccccc1CNC(=O)Cn1c(=O)oc2ccccc21	none
N=c1c2c3c(sc2ncn1Nc1ccccc1)CCC3	TRPC6 inh -5.28 | HEK293 MPD ctr-2 inactive | HEK293 MPD ctr 2-2 inactive | TRPC4/MOR mod -8.5% | TRPC4 ctr inh 2 51.5% | TRPC6 inh conf 51.0% | TRPC6 act conf inactive
Cc1cc(C)n2nc(C(=O)N/N=C/c3ccccc3Cl)nc2n1	none
Cc1cc(C)n2nc(C(=O)N/N=C/c3ccco3)nc2n1	TRPC6 inh -6.6 | HEK293 MPD ctr-2 -275% | HEK293 MPD ctr 2-2 inactive | TRPC4/MOR mod -50% | TRPC4 ctr inh 2 32% | TRPC6 inh conf inactive | TRPC6 act conf inactive
CCN(CC(=O)NCCc1ccc(S(N)(=O)=O)cc1)Cc1nc2ccccc2c(=O)[nH]1	none
Cn1c(-c2ccccc2)cnc1NCc1cc2c(cc1[N+](=O)[O-])OCO2	TRPC6 inh -5.59 | HEK293 MPD ctr-2 inactive | HEK293 MPD ctr 2-2 inactive | TRPC4/MOR mod -23.5% | TRPC4 ctr inh 2 68.5% | TRPC6 inh conf inactive | TRPC6 act conf inactive
CCOC(=O)c1c(CSc2ccccc2)n(C)c2cc(Br)c(OC)c(O)c12	none
CCOC(=O)c1cnc2c(ccc3ccccc32)c1NCCO	none
CN(C)CCCN(C(=O)c1ccc(Br)s1)c1nc2cc3c(cc2s1)OCCO3	TRPC6 inh -6.4, TRPC4 act 63 | HEK293 MPD ctr-2 inactive | HEK293 MPD ctr 2-2 inactive | TRPC4/MOR mod -14% | TRPC4 ctr inh 2 82% | TRPC6 inh conf 60% | TRPC6 act conf inactive
CC(C)Cc1nc(SCC(=O)NCC2CCCO2)c2c(=O)n(C)c(=O)n(C)c2n1 (stereo unspecified)	none
CN1C(=O)CC(Sc2ncccc2C(=O)O)C1=O (stereo unspecified)	none
COc1ccc(-c2[nH]ncc2-c2ccc(Cl)cc2)c(O)c1	none
CCCCNC(=O)CCn1nc(-c2ccccc2)c2ccccc2c1=O	TRPC6 inh -7.9 | TRPC4 spec 2 inactive | TRPC4 spec 7.5% | HEK293 MPD ctr 2-1 inactive | HEK293 MPD ctr-1 5.7% | TRPC6 inh conf inactive
CCN(CC)CCN(C(=O)c1ccc(C(=O)c2ccccc2)cc1)c1nc2c(OC)cccc2s1	none
Cc1ccccc1Nc1nc(N)c2ccccc2n1	TRPC6 inh -6.8 | TRPC4 spec 2 32% | TRPC4 spec -26% | HEK293 MPD ctr 2-1 36% | HEK293 MPD ctr-1 -330% | TRPC6 inh conf 70% | TRPC6 act conf inactive
